This note sets out measurements from ChEMBL document CHEMBL4190230, “Structurally Diverse Diterpenoids from Isodon scoparius and Their Bioactivity” (J Nat Prod, 2017).

Bounds are passed on as bounds.

What all share (format): functional, cell-based
For one assay, the system named is HL-60. Description: Antiproliferative activity against human HL60 cells after 48 hrs by MTS assay. The conditions noted are these: HL-60, 48 h. The method, boiled down: (§1)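 Cells grown in RPMI-1640 or DMEM with 10% FBS at 37 °C, 5% CO2. Seeded, 12 h at 37 °C, then 40 μM single-concentration screen, 48 h exposure, MTS read-out. Compounds reaching 50% growth inhibition retested at 0.064, 0.32, 1.6, 8 and 40 μM in triplicate; cisplatin and paclitaxel positive controls; IC50 by Reed and Muench method.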
(Tetrazolium assays rely on reduction of a dye to a coloured formazan, in cell work by metabolically active cells.)

A further assay concerns SMMC-7721. The assay is described as follows: Antiproliferative activity against human SMMC7721 cells after 48 hrs by MTS assay. The conditions noted are these: SMMC-7721, 48 h. The method, boiled down:
as §1

The test system of the next assay is A549. The assay is described as follows: Antiproliferative activity against human A549 cells after 48 hrs by MTS assay. The conditions noted are these: A549, 48 h. The essentials: as §1
The next assay concerns MCF7. Description: Antiproliferative activity against human MCF7 cells after 48 hrs by MTS assay. To be noted: MCF7, 48 h. The method, boiled down:
as §1

The test system of another assay is SW480. The assay is described as follows: Antiproliferative activity against human SW480 cells after 48 hrs by MTS assay. The conditions noted are these: SW480, 48 h. The essentials:
as §1

For a further assay, the system named is RAW264.7. Description: Inhibition of LPS-induced NO production in mouse RAW264.7 cells after 18 hrs by Griess assay. To be noted: RAW264.7, 18 h. The essentials:
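RAW264.7 macrophages seeded at 1.5 × 10^5 cells/well, given serial dilutions (top 20 μM) in triplicate, then stimulated with 1 μg/mL LPS for 18 h. Supernatant nitrite measured with Griess reagent, 5 min, absorbance 570 nm. L-NMMA positive control; parallel MTS viability check to exclude cytotoxic interference.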
On the technique in general: Griess reagent forms a coloured azo dye with nitrite.

Turning to `C=C1[C@@H](O)[C@@]23CC[C@H]4[C@@](C)(CCC[C@@]4(C)C=O)[C@@H]2[C@@H](OC(C)=O)C[C@]1(O)C3`, the IC50 with HL-60, with SMMC-7721, with A549, with MCF7 and in the assay on SW480 was above 40 µM each time.

In the case of `C=C1[C@@H](O)[C@@]23CC[C@@H]4C(C)(C)[C@H](O)CC[C@@]4(C)[C@@H]2[C@@H](O)C[C@]1(O)C3`, the IC50 in the assay on HL-60, in the assay with SMMC-7721, in the assay with A549, in the assay on MCF7 and in the assay on SW480 was above 40 µM each time.

Consider `C=C1C(=O)[C@]23C[C@@]1(O)C[C@H](OC(C)=O)[C@H]2[C@@]1(C)[C@H](C[C@H]3O)[C@](C)(CO)CC[C@@H]1O`, for which the IC50 in the assay on HL-60, in the assay with SMMC-7721, in the assay on A549, in the assay with MCF7 and in the assay on SW480 was above 40 µM throughout.

In the case of `C[C@@]1(CO)CCC[C@@]2(C)[C@H]1C[C@@H](O)C1=CC(=O)CC[C@@]12O`, the IC50 with HL-60, with SMMC-7721, in the assay with A549, in the assay with MCF7 and in the assay on SW480 was above 40 µM each time.

On to `C=C1[C@@H](O)[C@@]23CC[C@@H]4[C@@](C)(CO)CCC[C@@]4(C)[C@@H]2[C@@H](OC(C)=O)C[C@]1(O)C3`, for which the IC50 in the assay on HL-60, with SMMC-7721, with A549, in the assay on MCF7 and in the assay with SW480 was above 40 µM throughout.

For the compound `C=C1C(=O)[C@]23C[C@@]1(O)C[C@H](OC(C)=O)[C@H]2[C@@]1(C)[C@H](C[C@H]3O)C(C)(C)CC[C@@H]1O`, the IC50 (in general, the point on the concentration scale where inhibition reaches its midpoint) was determined as 7 µM with HL-60; 4.7 µM in the assay with SMMC-7721; 19.6 µM in the assay on A549; 11 µM in the assay on MCF7; 2.5 µM in the assay with SW480; 3.1 µM in the assay with RAW264.7.

`C=C1C(=O)[C@@]23CC[C@@H]4C(C)(C)[C@@H](O)CC[C@@]4(C)[C@@H]2[C@@H](OC(C)=O)C[C@]1(O)C3`: the concentration for half-maximal inhibition (IC50) in the assay with HL-60 turned out to be 1 µM; with SMMC-7721, 1.5 µM; in the assay with A549, 4.4 µM; in the assay with MCF7 it was 2.9 µM; with SW480 it was 0.9 µM; in the assay with RAW264.7 it was 1 µM.

As for `C=C1[C@@H](O)[C@@]23CC[C@@H]4C(C)(C)[C@H](O)CC[C@@]4(C)[C@@H]2[C@@H](OC(C)=O)C[C@]1(O)C3`, the half-maximal inhibitory concentration (IC50) in the assay on HL-60, with SMMC-7721, in the assay on A549, in the assay with MCF7 and with SW480 was above 40 µM throughout.

With `C=C1[C@@H](O)[C@@]23CC[C@@H]4[C@@](C)(CO)CCC[C@@]4(C)[C@@H]2[C@@H](O)C[C@]1(O)C3`, the IC50 with HL-60, in the assay on SMMC-7721, with A549, with MCF7 and in the assay with SW480 was above 40 µM each time.

As to `C=C1[C@@H](O)[C@@]23CC[C@@H]4C(C)(C)[C@@H](O)CC[C@@]4(C)[C@@H]2[C@@H](OC(C)=O)C[C@]1(O)C3`, the IC50 with HL-60, in the assay with SMMC-7721, in the assay with A549, with MCF7 and with SW480 was above 40 µM each time.

`C=C1C(=O)[C@]23C[C@@]1(O)C[C@H](OC(C)=O)[C@H]2[C@@]1(C)[C@H](C[C@H]3O)[C@](C)(COC(C)=O)CC[C@@H]1O`: the IC50 stood at 3.2 µM in the assay with HL-60; 3.9 µM with SMMC-7721; 13.4 µM with A549; 4.8 µM with MCF7; 1.3 µM with SW480; 1.8 µM in the assay with RAW264.7.

Consider `CC(=O)O[C@H]1C(=O)[C@@]2(C)[C@H]([C@H](OC(=O)c3ccccc3)[C@]3(O)C[C@H](OC(=O)[C@H](O)[C@@H](NC(=O)c4ccccc4)c4ccccc4)C(C)=C1C3(C)C)[C@]1(OC(C)=O)CO[C@@H]1C[C@@H]2O` [PACLITAXEL], for which the IC50 with HL-60, in the assay on SMMC-7721, in the assay with A549, with MCF7 and with SW480 was below 0.008 µM in each case.

`CNC(=N)NCCC[C@H](N)C(=O)O` [TILARGININE ACETATE] showed a concentration for half-maximal inhibition (IC50) with RAW264.7 of 39.9 µM.
